Data on 13 compounds can be found in ChEMBL document CHEMBL3739367, “Design and synthesis of fused tetrahydroisoquinoline-iminoimidazolines” (Eur J Med Chem, 2015).

Data set [1] addresses Adenosine receptor A2a (Homo sapiens, UniProt P29274). The experiment in a line: Displacement of [3H]-[…] from human adenosine A2A receptor expressed in HEK293 cells after 1 hr by scintillation counting. The class given is cell-based. (In general: Displacement assays read how much labelled ligand stays bound in the presence of the test substance.)
A short description of data set [2]: Cytotoxicity against human SH-SY5Y cells after 72 hrs by MTT assay. The class given is cell-based. The essentials:
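SH-SY5Y neuroblastoma cells grown in DMEM with 2 mM L-glutamine, streptomycin/penicillin, 1 mM non-essential amino acids, 10% heat-inactivated FBS, 37 °C, 5% CO2. Seeded 2000 cells/well, serum-starved 24 h to synchronise, then exposed to various compound concentrations (<0.1% DMSO) for 72 h; growth read by colorimetric MTT assay; CC50 reported.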

Sequence of Adenosine receptor A2a (P29274 whole entry): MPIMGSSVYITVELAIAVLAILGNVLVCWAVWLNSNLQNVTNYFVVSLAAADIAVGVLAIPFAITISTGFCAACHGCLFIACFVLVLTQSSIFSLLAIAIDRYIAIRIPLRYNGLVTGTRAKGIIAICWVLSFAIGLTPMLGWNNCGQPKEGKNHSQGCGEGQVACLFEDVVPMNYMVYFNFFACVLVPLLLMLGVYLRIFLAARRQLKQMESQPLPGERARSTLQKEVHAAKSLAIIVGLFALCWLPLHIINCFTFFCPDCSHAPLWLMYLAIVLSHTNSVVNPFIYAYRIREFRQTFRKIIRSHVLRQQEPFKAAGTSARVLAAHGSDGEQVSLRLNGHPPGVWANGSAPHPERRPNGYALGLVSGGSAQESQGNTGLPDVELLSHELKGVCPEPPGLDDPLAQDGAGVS

As usually defined, the Ki is the dissociation constant of the complex between target and ligand, obtained from inhibition or displacement. Low readings indicate tighter binding, high ones weaker binding. As usually defined, the CC50 is the concentration giving 50% cytotoxicity. Read a low CC50 as harm at low concentration. In the case of `N=C1N(CCN2CCOCC2)C[C@@H]2Cc3ccccc3CN12`, in data set [1], the Ki is greater than 200 µM. In data set [2], this compound showed a CC50 at 72 h greater than 100 µM.
Consider `N=C1N[C@@H](Cc2ccc(F)cc2)CN1Cc1ccccc1`, for which, in data set [1], the Ki was greater than 200 µM. Moreover, in data set [2], the CC50 at 72 h was greater than 100 µM.
For the compound `C[C@H]1CN(Cc2ccccc2)C(=N)N1`, the Ki in data set [1] was greater than 200 µM. The CC50 at 72 h in data set [2] is greater than 100 µM.
The matching figures for `CN1C(=N)N(Cc2ccccc2)CC1Cc1ccccc1` (racemic): greater than 200 µM and greater than 100 µM.
`N=C1N(CCCCc2ccccc2)C[C@@H]2Cc3ccccc3CN12` gave a Ki in data set [1] of 35 µM. The CC50 at 72 h in data set [2] is greater than 100 µM.
For the compound `N=C1N[C@@H](Cc2ccccc2)CN1Cc1ccccc1`, in data set [1], the Ki was greater than 200 µM. The same compound showed a CC50 at 72 h in data set [2] greater than 100 µM.
As for `N=C1N(Cc2ccccc2)C[C@@H]2Cc3ccccc3CN12`, in data set [1], the inhibition constant (Ki) was 64 µM. Besides, in data set [2], the CC50 at 72 h was greater than 100 µM.
`COc1ccc(C[C@H]2CN(Cc3ccccc3)C(=N)N2)cc1` yielded an inhibition constant Ki in data set [1] greater than 200 µM. Besides, in data set [2], the CC50 at 72 h was greater than 100 µM.
`N=C1N[C@@H](Cc2ccc(O)cc2)CN1Cc1ccccc1` showed a Ki in data set [1] greater than 200 µM. This compound also displayed a CC50 at 72 h in data set [2] greater than 100 µM.
For the compound `O=C1[C@@H]2Cc3ccccc3CN2C(=O)N1Cc1ccccc1`, the Ki in data set [1] was 44 µM. In addition, in data set [2], the 50% cytotoxic concentration (CC50) at 72 h is greater than 100 µM.
`N=C1N(Cc2ccccc2)C[C@@H]2CCCCN12` registered a Ki in data set [1] greater than 200 µM. In addition, the cytotoxic concentration (CC50) at 72 h in data set [2] is greater than 100 µM.
In turn, `CCCCCCN1C[C@@H]2Cc3ccccc3CN2C1=N` returned a Ki in data set [1] greater than 200 µM. In data set [2], this compound came in with a CC50 at 72 h greater than 100 µM.
The compound `N=C1N(CCc2ccccn2)C[C@@H]2Cc3ccccc3CN12` registered a Ki in data set [1] greater than 200 µM. The compound further yielded a CC50 at 72 h in data set [2] greater than 100 µM.
